Data as given in ChEMBL document CHEMBL4038326, “Discovery, Structure-Activity Relationship, and Binding Mode of an Imidazo[1,2-a]pyridine Series of Autotaxin Inhibitors” (J Med Chem, 2017).

How the values were obtained:
[1] = biological target: T1, Autotaxin (Homo sapiens, UniProt Q13822); assay: Inhibition of glycosylated human ATX using LPC 16:0 as substrate after 30 mins by luminescence assay
How it was run: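 Started with 150 µM LPC 16:0 solution, 30 min at 37°C. Stopped with EGTA and choline detected by choline oxidase/HRP/TOOS/4-aminoantipyrine; read after 30 min at room temperature.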

[2] = biological target: Autotaxin (Rattus norvegicus, UniProt Q64610); assay: Inhibition of ATX in rat plasma assessed as reduction in plasma lysophosphatidic acid 18:2 levels after 2 hrs by LC-MS/MS method
How it was run: (§1)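 Rat plasma thawed on ice and incubated with a compound dose range for 2 h at 37°C. Methanol precipitation with LPA 17:0 internal standard, isocratic C18 LC-MS/MS, LPA 18:2/LPA 17:0 peak-area ratio. % reduction = 100 − (ratio/control ratio × 100). Some compounds were tested only at 0.5, 5 and 50 µM (n = 3).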

[3] = biological target: T1, Autotaxin; assay: Inhibition of glycosylated human ATX using FS-3 as substrate preincubated for 30 mins followed by substrate addition measured after 30 mins by fluorescence assay
How it was run: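 Fivefold compound dilutions from a 20 µM top. Started with 0.75 µM FS-3 solution; fluorescence (ex 485, em 520 nm) read after 30 min at room temperature. SD where replicated at least twice.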

[4] = biological target: Autotaxin (Rattus norvegicus) (UniProt Q64610); assay: Inhibition of ATX in rat plasma assessed as reduction in plasma lysophosphatidic acid 18:2 levels at 0.5 to 50 uM after 2 hrs by LC-MS/MS method relative to control; how it was run: as §1
[5] = Half life in Sprague-Dawley rat at 1 mg/kg, iv; assay type: ADME, organism-based; settings: in vivo
How it was run: (§2)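 PK from single 1 mg/kg iv and 5 mg/kg po doses (n = 3); mice sampled compositely as a group of six. Plasma drug by LC-MS/MS against an eight-level calibration curve with QCs, LLOQ 4 ng/mL. Parameters by noncompartmental analysis of averaged plasma concentrations; CV% reported for rats.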

[6] = Plasma concentration in Sprague-Dawley rat at 5 mg/kg, po measured after 1 hr by LC-MS/MS method; assay type: ADME, organism-based
How it was run: (§3)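 Fasted male Sprague Dawley rats dosed orally at 5 mg/kg in 10% hydroxypropyl-β-cyclodextrin (pH 3, citric acid); jugular catheter blood into Li-heparin at 0.5, 1, 3 h. Plasma level by LC-MS/MS against an eight-level calibration curve with QCs, LLOQ 4 ng/mL; mean of 3 animals.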

[7] = Plasma concentration in Sprague-Dawley rat at 5 mg/kg, po measured after 0.5 hrs by LC-MS/MS method; assay type: ADME, organism-based; how it was run: as §3
[8] = tested on: Rattus norvegicus; assay: In vivo inhibition of ATX in Sprague-Dawley rat plasma assessed as reduction in plasma lysophosphatidic acid 18:2 levels at 5 mg/kg, po measured after 0.5 hrs by LC-MS/MS method; assay type: functional
How it was run: (§4)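 Fasted male Sprague Dawley rats given 5 mg/kg orally in 10% hydroxypropyl-β-cyclodextrin, pH 3 with citric acid. Jugular catheter blood taken into Li-heparin at 0.5, 1 and 3 h. Methanol precipitation with LPA 17:0 internal standard, isocratic C18 LC-MS/MS, peak-area ratio of LPA 18:2 to LPA 17:0 with no calibration curve. % reduction against the vehicle group mean at the same time; 3 animals.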

[9] = Volume of distribution at steady state in mouse at 1 mg/kg, iv; assay type: ADME, organism-based; settings: in vivo, read-out: Vdss; how it was run: as §2
[10] = Volume of distribution at steady state in Sprague-Dawley rat at 1 mg/kg, iv; assay type: ADME, organism-based; settings: in vivo, read-out: Vdss; how it was run: as §2
[11] = tested on: Rattus norvegicus; assay: In vivo inhibition of ATX in Sprague-Dawley rat plasma assessed as reduction in plasma lysophosphatidic acid 18:2 levels at 5 mg/kg, po measured after 1 hr by LC-MS/MS method; assay type: functional; how it was run: as §4
[12] = Plasma concentration in Sprague-Dawley rat at 5 mg/kg, po measured after 3 hrs by LC-MS/MS method; assay type: ADME, organism-based; how it was run: as §3
[13] = Protein binding in Sprague-Dawley rat plasma; assay type: ADME, cell-free; settings: read-out: PPB
[14] = Half life in mouse at 1 mg/kg, iv; assay type: ADME, organism-based; settings: in vivo; how it was run: as §2
[15] = tested on: Rattus norvegicus; assay: In vivo inhibition of ATX in Sprague-Dawley rat plasma assessed as reduction in plasma lysophosphatidic acid 18:2 levels at 5 mg/kg, po measured after 3 hrs by LC-MS/MS method; assay type: functional; how it was run: as §4
[16] = biological target: Autotaxin (Rattus norvegicus) (UniProt Q64610); settings: 50 uM
[17] = biological target: Autotaxin (Rattus norvegicus) (UniProt Q64610); settings: 5 uM
[18] = biological target: Autotaxin (Rattus norvegicus) (UniProt Q64610); settings: 0.5 uM
[19] = Clearance in Sprague-Dawley rat at 1 mg/kg, iv; assay type: ADME, organism-based; settings: in vivo; how it was run: as §2
[20] = Oral bioavailability in Sprague-Dawley rat at 5 mg/kg; assay type: ADME, organism-based; settings: in vivo; how it was run: as §2

| SMILES | IC50 [1] [nM] | further results |
| --- | --- | --- |
| CCc1nc2ccc(C3CCN(S(C)(=O)=O)CC3)cn2c1N(C)c1nc(-c2ccc(F)cc2C#N)cs1 | 126 | – |
| CCc1nc2ccc(C3CCN(S(C)(=O)=O)CC3)cn2c1N(C)c1nc(-c2ccc(F)cc2F)cs1 | 2020 | – |
| CCc1nc2ccc(N3CCN(Cc4ncon4)CC3)cn2c1N(C)c1nc(-c2ccc(F)cc2)cs1 | 1710 | – |
| CCc1nc2ccc(N3CCN(Cc4ncc[nH]4)CC3)cn2c1N(C)c1nc(-c2ccc(F)cc2)cs1 | > 4100 | – |
| CCc1nc2ccc(C3CCN(S(C)(=O)=O)CC3)cn2c1N(C)c1nc(-c2ccc(F)cc2)c(C(=O)O)s1 | > 10000 | – |
| CCc1nc2ccc(C3CCN(S(C)(=O)=O)CC3)cn2c1N(C)c1nc2c(s1)Cc1ccc(F)cc1-2 | 804 | – |
| CCc1nc2ccc(C3CCN(S(C)(=O)=O)CC3)cn2c1N(C)c1nc(C2CCCCC2)cs1 | 1900 | – |
| CCc1nc2ccc(N3CCN(Cc4cnc[nH]4)CC3)cn2c1N(C)c1nc(-c2ccc(F)cc2)cs1 | 771 | IC50 [2]: 4.1 µM |
| CCc1nc2ccc(C3CCN(S(C)(=O)=O)CC3)cn2c1N(C)c1nc2ccccc2s1 | > 10000 | – |
| CCc1nc2ccc(C3CCN(S(C)(=O)=O)CC3)cn2c1N(C)c1nc(-c2ccc(F)cc2)c(C#N)s1 | 138 | – |
| CCc1nc2ccc(C3CCN(CC(=O)N4CC(O)C4)CC3)cn2c1N(C)c1nc(-c2ccc(F)cc2)c(C#N)s1 | – | half-life [5]: 126 min; concentration at 1 h [6]: 34 nM; concentration at 0.5 h [7]: 67 nM; inhibition in vivo at 5 mg/kg [8]: 74%; Vd [9]: 1.7 L/kg; Vd [10]: 8.3 L/kg; inhibition in vivo at 5 mg/kg [11]: 82%; concentration at 3 h [12]: 58 nM; fraction unbound [13]: < 0.01; half-life [14]: 120 min; inhibition in vivo at 5 mg/kg [15]: 97% |
| CCc1nc2ccc(-c3cccnc3)cn2c1N(C)c1nc(-c2ccc(F)cc2)cs1 | > 10000 | IC50 [3]: 2 nM; inhibition [4]: < 50%; IC50 [2]: > 50 µM |
| CCc1nc2ccc(C3CCN(S(C)(=O)=O)CC3)cn2c1N(C)c1nc(-c2ccc(Cl)nc2)cs1 | 493 | – |
| CCc1nc2ccc(C3CCN(S(C)(=O)=O)CC3)cn2c1N(C)c1nc(-c2cc(F)cc(F)c2)cs1 | 4250 | – |
| CCc1nc2ccc(C3CCN(S(C)(=O)=O)CC3)cn2c1N(C)c1nc2c(s1)Cc1cc(F)ccc1-2 | 1210 | – |
| CCc1nc2ccc(N3CCN(Cc4ncco4)CC3)cn2c1N(C)c1nc(-c2ccc(F)cc2)cs1 | 1520 | – |
| CCc1nc2ccc(C(=O)NCCO)cn2c1N(C)c1nc(-c2ccc(Cl)cc2)cs1 | > 10000 | IC50 [3]: 122 nM; clearance [19]: 2.5 mL/min/kg; inhibition [4]: < 50%; bioavailability [20]: 39%; IC50 [2]: > 50 µM |

Further lines, with some results ahead:

| IC50 [1] [nM] | SMILES | further results |
| --- | --- | --- |
| 7610 | CCc1nc2ccc(C3CCN(S(C)(=O)=O)CC3)cn2c1N(C)c1nc(-c2ccc(C(C)(C)C)cc2)cs1 | – |
| 86 | CCc1nc2ccc(C3CCN(CC(=O)N4CCCC4)CC3)cn2c1N(C)c1nc(-c2ccc(F)cc2)cs1 | IC50 [2]: 0.115 µM |
| 533 | CCc1nc2ccc(C3CCN(S(C)(=O)=O)CC3)cn2c1N(C)c1nc(-c2ccc(F)cc2C)cs1 | – |
| 710 | CCc1nc2ccc(C3CCN(S(C)(=O)=O)CC3)cn2c1N(C)c1nc(-c2ccc(F)cc2)cs1 | IC50 [2]: 1.03 µM |
| 1000 | CCc1nc2ccc(C3CCN(S(C)(=O)=O)CC3)cn2c1N(C)c1nc(-c2ccc(C(F)(F)F)cc2)cs1 | – |
| 480 | CCOC(=O)CN1CCC(c2ccc3nc(CC)c(N(C)c4nc(-c5ccc(F)cc5)cs4)n3c2)CC1 | – |
| 1610 | CCc1nc2ccc(C3CCN(CC(=O)NC4CC4)CC3)cn2c1N(C)c1nc(-c2ccc(F)cc2)cs1 | – |
| 357 | CCc1nc2ccc(C3CCN(S(=O)(=O)CCCN(C)C)CC3)cn2c1N(C)c1nc(-c2ccc(F)cc2)cs1 | – |
| 6560 | CCOC(=O)N1CCC(NC(=O)c2ccc3nc(CC)c(N(C)c4nc(-c5ccc(Cl)cc5)cs4)n3c2)CC1 | IC50 [3]: 5 nM; IC50 [2]: 12.6 µM |
| 280 | CCOC(=O)CN1CCN(c2ccc3nc(CC)c(N(C)c4nc(-c5ccc(F)cc5)cs4)n3c2)CC1 | – |
| 6800 | CCc1nc2ccc(N3CCOCC3)cn2c1N(C)c1nc(-c2ccc(F)cc2)cs1 | IC50 [3]: 8 nM; inhibition [4]: < 50%; IC50 [2]: > 50 µM |
| 9160 | CCc1nc2ccc(N3CCN(CC(=O)O)CC3)cn2c1N(C)c1nc(-c2ccc(F)cc2)cs1 | – |
| 231 | CCc1nc2ccc(N3CCN(CC(=O)N4CCOCC4)CC3)cn2c1N(C)c1nc(-c2ccc(F)cc2)cs1 | – |
| 2370 | CCc1nc2ccc(C3CCN(CC(N)=O)CC3)cn2c1N(C)c1nc(-c2ccc(F)cc2)cs1 | – |
| 1680 | CCc1nc2ccc(C3CCN(S(C)(=O)=O)CC3)cn2c1N(C)c1nc(-c2ccc(OC)cc2)cs1 | – |
| 1210 | CCOC(=O)N1CCC(NCc2ccc3nc(CC)c(N(C)c4nc(-c5ccc(Cl)cc5)cs4)n3c2)CC1 | inhibition [16]: 100%; IC50 [3]: 9 nM; inhibition [17]: 67%; inhibition [18]: 7%; IC50 [2]: < 5 µM |
| 261 | CCc1nc2ccc(C3CCN(CC(=O)N(C)C)CC3)cn2c1N(C)c1nc(-c2ccc(F)cc2)cs1 | IC50 [2]: 0.476 µM |
| 1900 | CCc1nc2ccc(C3CCN(S(C)(=O)=O)CC3)cn2c1N(C)c1nc(-c2ccc(F)c(F)c2)cs1 | – |
| 2360 | CCc1nc2ccc(N3CCN(CCO)CC3)cn2c1N(C)c1nc(-c2ccc(F)cc2)cs1 | IC50 [3]: 12 nM; IC50 [2]: 6.08 µM |
| 1410 | CCc1nc2ccc(C3CCN(S(C)(=O)=O)CC3)cn2c1N(C)c1nc(-c2ccc(F)cc2)c(C(N)=O)s1 | – |
| 2270 | CCc1nc2ccc(C3CCN(S(C)(=O)=O)CC3)cn2c1N(C)c1nc(-c2ccc(F)cc2)c(C)s1 | – |
